{
  "source": "paper PMC3125946",
  "about": "(Biochemistry, 2011)",
  "data": [
    {"molecular_target": "T1, MjCobY (Methanocaldococcus jannaschii, UniProt Q58517, G153D)", "T1 sequence (Q58517 1-196 G153D)": "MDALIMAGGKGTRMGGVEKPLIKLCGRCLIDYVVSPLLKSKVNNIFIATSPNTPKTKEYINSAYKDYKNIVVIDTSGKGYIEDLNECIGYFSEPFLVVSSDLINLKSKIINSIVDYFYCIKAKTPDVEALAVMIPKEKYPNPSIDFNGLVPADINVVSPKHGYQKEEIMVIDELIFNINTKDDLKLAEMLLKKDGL", "test": "isothermal titration calorimetry", "assay_type": "binding", "summary_of_the_method": "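Recombinant G153D variant purified by heat step (75°C, 15 min), ammonium sulfate, hydrophobic interaction, anion exchange and size-exclusion chromatography; dialysed at 4 °C against Tris-HCl 50 mM pH 8.0, NaCl 50 mM, MgCl2 10 mM, TCEP 4 mM. GTP in spent dialysate; 1 mM stock titrated by 27 injections into 18 µM protein dimers at 27 °C.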", "units": {"Kd": "nM"}, "values": [
      {"molecule": "Nc1nc2c(ncn2[C@@H]2O[C@H](COP(=O)(O)OP(=O)(O)OP(=O)(O)O)[C@@H](O)[C@H]2O)c(=O)[nH]1", "note": "[GTP]", "Kd": "400 ± 40"}
    ]},
    {"molecular_target": "the molecule itself", "test": "SEC", "units": {"percent dimer (Monomer:Dimer Ratio)": "%", "percent monomer (Monomer:Dimer Ratio)": "%"}, "values": [
      {"molecule": "MjCobY^G8D (enzyme, Methanocaldococcus jannaschii, UniProt Q58517 1-196, looked up) MDALIMADGKGTRMGGVEKPLIKLCGRCLIDYVVSPLLKSKVNNIFIATSPNTPKTKEYINSAYKDYKNIVVIDTSGKGYIEDLNECIGYFSEPFLVVSSDLINLKSKIINSIVDYFYCIKAKTPDVEALAVMIPKEKYPNPSIDFNGLVPAGINVVSPKHGYQKEEIMVIDELIFNINTKDDLKLAEMLLKKDGL", "percent dimer (Monomer:Dimer Ratio)": 67, "percent monomer (Monomer:Dimer Ratio)": 33},
      {"molecule": "MjCobY R13A (enzyme, Methanocaldococcus jannaschii, UniProt Q58517 1-196, looked up) MDALIMAGGKGTAMGGVEKPLIKLCGRCLIDYVVSPLLKSKVNNIFIATSPNTPKTKEYINSAYKDYKNIVVIDTSGKGYIEDLNECIGYFSEPFLVVSSDLINLKSKIINSIVDYFYCIKAKTPDVEALAVMIPKEKYPNPSIDFNGLVPAGINVVSPKHGYQKEEIMVIDELIFNINTKDDLKLAEMLLKKDGL", "percent dimer (Monomer:Dimer Ratio)": 86, "percent monomer (Monomer:Dimer Ratio)": 14},
      {"molecule": "MjCobY Y80F (enzyme, Methanocaldococcus jannaschii, UniProt Q58517 1-196, looked up) MDALIMAGGKGTRMGGVEKPLIKLCGRCLIDYVVSPLLKSKVNNIFIATSPNTPKTKEYINSAYKDYKNIVVIDTSGKGFIEDLNECIGYFSEPFLVVSSDLINLKSKIINSIVDYFYCIKAKTPDVEALAVMIPKEKYPNPSIDFNGLVPAGINVVSPKHGYQKEEIMVIDELIFNINTKDDLKLAEMLLKKDGL", "percent dimer (Monomer:Dimer Ratio)": 26, "percent monomer (Monomer:Dimer Ratio)": 74},
      {"molecule": "MjCobY T53S (enzyme, Methanocaldococcus jannaschii, UniProt Q58517 1-196, looked up) MDALIMAGGKGTRMGGVEKPLIKLCGRCLIDYVVSPLLKSKVNNIFIATSPNSPKTKEYINSAYKDYKNIVVIDTSGKGYIEDLNECIGYFSEPFLVVSSDLINLKSKIINSIVDYFYCIKAKTPDVEALAVMIPKEKYPNPSIDFNGLVPAGINVVSPKHGYQKEEIMVIDELIFNINTKDDLKLAEMLLKKDGL", "percent dimer (Monomer:Dimer Ratio)": 24, "percent monomer (Monomer:Dimer Ratio)": 76},
      {"molecule": "MjCobY K19A (enzyme, Methanocaldococcus jannaschii, UniProt Q58517 1-196, looked up) MDALIMAGGKGTRMGGVEAPLIKLCGRCLIDYVVSPLLKSKVNNIFIATSPNTPKTKEYINSAYKDYKNIVVIDTSGKGYIEDLNECIGYFSEPFLVVSSDLINLKSKIINSIVDYFYCIKAKTPDVEALAVMIPKEKYPNPSIDFNGLVPAGINVVSPKHGYQKEEIMVIDELIFNINTKDDLKLAEMLLKKDGL", "percent dimer (Monomer:Dimer Ratio)": 64, "percent monomer (Monomer:Dimer Ratio)": 36},
      {"molecule": "MjCobY D101G (enzyme, Methanocaldococcus jannaschii, UniProt Q58517 1-196, looked up) MDALIMAGGKGTRMGGVEKPLIKLCGRCLIDYVVSPLLKSKVNNIFIATSPNTPKTKEYINSAYKDYKNIVVIDTSGKGYIEDLNECIGYFSEPFLVVSSGLINLKSKIINSIVDYFYCIKAKTPDVEALAVMIPKEKYPNPSIDFNGLVPAGINVVSPKHGYQKEEIMVIDELIFNINTKDDLKLAEMLLKKDGL", "percent dimer (Monomer:Dimer Ratio)": 66, "percent monomer (Monomer:Dimer Ratio)": 34},
      {"molecule": "MjCobY D83G (enzyme, Methanocaldococcus jannaschii, UniProt Q58517 1-196, looked up) MDALIMAGGKGTRMGGVEKPLIKLCGRCLIDYVVSPLLKSKVNNIFIATSPNTPKTKEYINSAYKDYKNIVVIDTSGKGYIEGLNECIGYFSEPFLVVSSDLINLKSKIINSIVDYFYCIKAKTPDVEALAVMIPKEKYPNPSIDFNGLVPAGINVVSPKHGYQKEEIMVIDELIFNINTKDDLKLAEMLLKKDGL", "percent dimer (Monomer:Dimer Ratio)": 18, "percent monomer (Monomer:Dimer Ratio)": 82},
      {"molecule": "MjCobY P20A (enzyme, Methanocaldococcus jannaschii, UniProt Q58517 1-196, looked up) MDALIMAGGKGTRMGGVEKALIKLCGRCLIDYVVSPLLKSKVNNIFIATSPNTPKTKEYINSAYKDYKNIVVIDTSGKGYIEDLNECIGYFSEPFLVVSSDLINLKSKIINSIVDYFYCIKAKTPDVEALAVMIPKEKYPNPSIDFNGLVPAGINVVSPKHGYQKEEIMVIDELIFNINTKDDLKLAEMLLKKDGL", "percent dimer (Monomer:Dimer Ratio)": 37, "percent monomer (Monomer:Dimer Ratio)": 63},
      {"molecule": "MjCobY P54A (enzyme, Methanocaldococcus jannaschii, UniProt Q58517 1-196, looked up) MDALIMAGGKGTRMGGVEKPLIKLCGRCLIDYVVSPLLKSKVNNIFIATSPNTAKTKEYINSAYKDYKNIVVIDTSGKGYIEDLNECIGYFSEPFLVVSSDLINLKSKIINSIVDYFYCIKAKTPDVEALAVMIPKEKYPNPSIDFNGLVPAGINVVSPKHGYQKEEIMVIDELIFNINTKDDLKLAEMLLKKDGL", "percent dimer (Monomer:Dimer Ratio)": 50, "percent monomer (Monomer:Dimer Ratio)": 50},
      {"molecule": "MjCobY^G153D (enzyme, Methanocaldococcus jannaschii) MDALIMAGGKGTRMGGVEKPLIKLCGRCLIDYVVSPLLKSKVNNIFIATSPNTPKTKEYINSAYKDYKNIVVIDTSGKGYIEDLNECIGYFSEPFLVVSSDLINLKSKIINSIVDYFYCIKAKTPDVEALAVMIPKEKYPNPSIDFNGLVPADINVVSPKHGYQKEEIMVIDELIFNINTKDDLKLAEMLLKKDGL", "percent dimer (Monomer:Dimer Ratio)": 46, "percent monomer (Monomer:Dimer Ratio)": 54},
      {"molecule": "MjCobY P94A (enzyme, Methanocaldococcus jannaschii, UniProt Q58517 1-196, looked up) MDALIMAGGKGTRMGGVEKPLIKLCGRCLIDYVVSPLLKSKVNNIFIATSPNTPKTKEYINSAYKDYKNIVVIDTSGKGYIEDLNECIGYFSEAFLVVSSDLINLKSKIINSIVDYFYCIKAKTPDVEALAVMIPKEKYPNPSIDFNGLVPAGINVVSPKHGYQKEEIMVIDELIFNINTKDDLKLAEMLLKKDGL", "percent dimer (Monomer:Dimer Ratio)": 48, "percent monomer (Monomer:Dimer Ratio)": 52},
      {"molecule": "MjCobY E18D (enzyme, Methanocaldococcus jannaschii, UniProt Q58517 1-196, looked up) MDALIMAGGKGTRMGGVDKPLIKLCGRCLIDYVVSPLLKSKVNNIFIATSPNTPKTKEYINSAYKDYKNIVVIDTSGKGYIEDLNECIGYFSEPFLVVSSDLINLKSKIINSIVDYFYCIKAKTPDVEALAVMIPKEKYPNPSIDFNGLVPAGINVVSPKHGYQKEEIMVIDELIFNINTKDDLKLAEMLLKKDGL", "percent dimer (Monomer:Dimer Ratio)": 60, "percent monomer (Monomer:Dimer Ratio)": 40}
    ]}
  ]
}
